Results published in ChEMBL document CHEMBL3627695, “1-Benzyl-2-methyl-3-indolylmethylene barbituric acid derivatives: Anti-cancer agents that target nucleophosmin 1 (NPM1)” (Bioorg Med Chem, 2015).
Activity calls are given as the source filed them. No cut-off for these calls is given here.

How the values were obtained:
OCI-AML-3 = experiment: (§1) Anticancer activity against human OCI-AML3 cells expressing mutant NPM1 assessed as apoptosis for 48 hrs by annexin-V and TO-PRO3 staining based flow cytometry; type: functional, cell-based
How it was run: (§2)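 OCI-AML3 cells (NPM1c+) in logarithmic growth, passaged 2–3 times weekly. Cells were exposed to the indicated compound concentrations for 48 hr, then stained with annexin V and TO-PRO 3. Percent apoptotic cells was read by flow cytometry. AP50 is the concentration at which 50% of cells undergo apoptosis.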

CCRF-CEM = experiment: Anticancer activity against human CCRF-CEM cells after 48 hrs by sulforhodamine B assay; type: functional
How it was run: (§3)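 NCI-60 human tumour cell line panel. Compounds dissolved in DMSO/H2O and tested at five 10-fold dilutions (10⁻⁴ M to 10⁻⁸ M) for 48 hr. GI50 is the molar concentration giving 50% reduction in net cell growth relative to cell numbers on day 0.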

HL-60(TB) = experiment: Anticancer activity against human HL-60(TB) cells after 48 hrs by sulforhodamine B assay; type: functional; conditions: HL-60, 48 h; how it was run: as §3
K562 = experiment: Anticancer activity against human K562 cells after 48 hrs by sulforhodamine B assay; type: functional; conditions: K562, 48 h; how it was run: as §3
[1] = Anticancer activity against human MOLT4 cells after 48 hrs by sulforhodamine B assay; type: functional; conditions: MOLT-4, 48 h; how it was run: as §3
[2] = Anticancer activity against human RPMI8226 cells after 48 hrs by sulforhodamine B assay; type: functional; conditions: RPMI-8226, 48 h; how it was run: as §3
SR = experiment: Anticancer activity against human SR cells after 48 hrs by sulforhodamine B assay; type: functional
How it was run: (§4)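 NCI-60 panel protocol. Compounds were dissolved in DMSO/H2O and tested at five 10-fold concentrations (10⁻⁴ to 10⁻⁸ M) with 48 hr incubation. GI50 is the molar concentration giving a 50% reduction in net cell growth relative to cell numbers on day 0.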

A549 = experiment: Anticancer activity against human A549/ATCC cells after 48 hrs by sulforhodamine B assay; type: functional; conditions: A549, 48 h; how it was run: as §3
HOP-62 = experiment: Anticancer activity against human HOP62 cells after 48 hrs by sulforhodamine B assay; type: functional; conditions: HOP-62, 48 h; how it was run: as §3
[3] = Anticancer activity against human HOP92 cells after 48 hrs by sulforhodamine B assay; type: functional; conditions: HOP-92, 48 h; how it was run: as §3
NCI-H226 = experiment: Anticancer activity against human NCI-H226 cells after 48 hrs by sulforhodamine B assay; type: functional; conditions: NCI-H226, 48 h; how it was run: as §3
NCI-H322M = experiment: Anticancer activity against human NCI-H322M cells after 48 hrs by sulforhodamine B assay; type: functional; how it was run: as §3
NCI-H460 = experiment: Anticancer activity against human NCI-H460 cells after 48 hrs by sulforhodamine B assay; type: functional; conditions: NCI-H460, 48 h; how it was run: as §3
NCI-H522 = experiment: Anticancer activity against human NCI-H522 cells after 48 hrs by sulforhodamine B assay; type: functional; conditions: NCI-H522, 48 h; how it was run: as §3
[4] = Anticancer activity against human COLO205 cells after 48 hrs by sulforhodamine B assay; type: functional; conditions: COLO 205, 48 h; how it was run: as §3
[5] = Anticancer activity against human HCC2998 cells after 48 hrs by sulforhodamine B assay; type: functional; conditions: HCC 2998, 48 h; how it was run: as §3
HCT-116 = experiment: Anticancer activity against human HCT116 cells after 48 hrs by sulforhodamine B assay; type: functional; conditions: HCT-116, 48 h; how it was run: as §3
HCT-15 = experiment: Anticancer activity against human HCT15 cells after 48 hrs by sulforhodamine B assay; type: functional; conditions: HCT-15, 48 h; how it was run: as §3
HT-29 = experiment: Anticancer activity against human HT-29 cells after 48 hrs by sulforhodamine B assay; type: functional; conditions: HT-29, 48 h; how it was run: as §3
KM12 = experiment: Anticancer activity against human KM12 cells after 48 hrs by sulforhodamine B assay; type: functional; conditions: KM12, 48 h; how it was run: as §3
SW-620 = experiment: Anticancer activity against human SW620 cells after 48 hrs by sulforhodamine B assay; type: functional; conditions: SW-620, 48 h; how it was run: as §4
SF-268 = experiment: Anticancer activity against human SF268 cells after 48 hrs by sulforhodamine B assay; type: functional; conditions: SF-268, 48 h; how it was run: as §3
[6] = Anticancer activity against human SF295 cells after 48 hrs by sulforhodamine B assay; type: functional; conditions: SF-295, 48 h; how it was run: as §3
[7] = Anticancer activity against human SF539 cells after 48 hrs by sulforhodamine B assay; type: functional; conditions: SF-539, 48 h; how it was run: as §3
SNB-19 = experiment: Anticancer activity against human SNB19 cells after 48 hrs by sulforhodamine B assay; type: functional; conditions: SNB-19, 48 h; how it was run: as §3
SNB-75 = experiment: Anticancer activity against human SNB75 cells after 48 hrs by sulforhodamine B assay; type: functional; conditions: SNB-75, 48 h; how it was run: as §3
U-251 = experiment: Anticancer activity against human U251 cells after 48 hrs by sulforhodamine B assay; type: functional; conditions: U-251, 48 h; how it was run: as §4
[8] = Anticancer activity against human LOXIMVI cells after 48 hrs by sulforhodamine B assay; type: functional; conditions: LOX IMVI; how it was run: as §3
Malme-3M = experiment: Anticancer activity against human MALME-3M cells after 48 hrs by sulforhodamine B assay; type: functional; how it was run: as §3
M14 = experiment: Anticancer activity against human M14 cells after 48 hrs by sulforhodamine B assay; type: functional; conditions: M14, 48 h; how it was run: as §3
MDA-MB-435 = experiment: Anticancer activity against human MDA-MB-435 cells after 48 hrs by sulforhodamine B assay; type: functional; conditions: MDA-MB-435, 48 h; how it was run: as §3
SK-MEL-2 = experiment: Anticancer activity against human SK-MEL-2 cells after 48 hrs by sulforhodamine B assay; type: functional; conditions: SK-MEL-2, 48 h; how it was run: as §3
SK-MEL-28 = experiment: Anticancer activity against human SK-MEL-28 cells after 48 hrs by sulforhodamine B assay; type: functional; conditions: SK-MEL-28, 48 h; how it was run: as §3
SK-MEL-5 = experiment: Anticancer activity against human SK-MEL-5 cells after 48 hrs by sulforhodamine B assay; type: functional; conditions: SK-MEL-5, 48 h; how it was run: as §3
UACC-257 = experiment: Anticancer activity against human UACC257 cells after 48 hrs by sulforhodamine B assay; type: functional; conditions: UACC-257, 48 h; how it was run: as §4
IGROV-1 = experiment: Anticancer activity against human IGROV1 cells after 48 hrs by sulforhodamine B assay; type: functional; conditions: IGROV-1, 48 h; how it was run: as §3
OVCAR-3 = experiment: Anticancer activity against human OVCAR3 cells after 48 hrs by sulforhodamine B assay; type: functional; conditions: OVCAR-3, 48 h; how it was run: as §3
OVCAR-4 = experiment: Anticancer activity against human OVCAR4 cells after 48 hrs by sulforhodamine B assay; type: functional; conditions: OVCAR-4, 48 h; how it was run: as §3
OVCAR-5 = experiment: Anticancer activity against human OVCAR5 cells after 48 hrs by sulforhodamine B assay; type: functional; conditions: OVCAR-5, 48 h; how it was run: as §3
OVCAR-8 = experiment: Anticancer activity against human OVCAR8 cells after 48 hrs by sulforhodamine B assay; type: functional; conditions: OVCAR-8, 48 h; how it was run: as §3
[9] = Anticancer activity against human NCI-ADR-RES cells after 48 hrs by sulforhodamine B assay; type: functional; how it was run: as §3
SK-OV-3 = experiment: Anticancer activity against human SKOV3 cells after 48 hrs by sulforhodamine B assay; type: functional; conditions: SK-OV-3, 48 h; how it was run: as §3
786-0 = experiment: Anticancer activity against human 786-0 cells after 48 hrs by sulforhodamine B assay; type: functional; conditions: 786-0, 48 h; how it was run: as §3
A498 = experiment: Anticancer activity against human A498 cells after 48 hrs by sulforhodamine B assay; type: functional; conditions: A498, 48 h; how it was run: as §3
ACHN = experiment: Anticancer activity against human ACHN cells after 48 hrs by sulforhodamine B assay; type: functional; how it was run: as §3
CAKI-1 = experiment: Anticancer activity against human Caki1 cells after 48 hrs by sulforhodamine B assay; type: functional; conditions: CAKI-1, 48 h; how it was run: as §3
[10] = Anticancer activity against human RXF393 cells after 48 hrs by sulforhodamine B assay; type: functional; conditions: RXF 393, 48 h; how it was run: as §3
SN12C = experiment: Anticancer activity against human SN12C cells after 48 hrs by sulforhodamine B assay; type: functional; how it was run: as §3
TK-10 = experiment: Anticancer activity against human TK10 cells after 48 hrs by sulforhodamine B assay; type: functional; conditions: TK-10, 48 h; how it was run: as §4
UO-31 = experiment: Anticancer activity against human UO31 cells after 48 hrs by sulforhodamine B assay; type: functional; conditions: UO-31, 48 h; how it was run: as §4
DU-145 = experiment: Anticancer activity against human DU145 cells after 48 hrs by sulforhodamine B assay; type: functional; conditions: DU-145, 48 h; how it was run: as §3
MCF7 = experiment: Anticancer activity against human MCF7 cells after 48 hrs by sulforhodamine B assay; type: functional; conditions: MCF7, 48 h; how it was run: as §3
MDA-MB-231 = experiment: Anticancer activity against human MDA-MB-231 cells after 48 hrs by sulforhodamine B assay; type: functional; conditions: MDA-MB-231, 48 h; how it was run: as §3
[11] = Anticancer activity against human Hs 578T cells after 48 hrs by sulforhodamine B assay; type: functional; how it was run: as §3
BT-549 = experiment: Anticancer activity against human BT549 cells after 48 hrs by sulforhodamine B assay; type: functional; conditions: BT-549, 48 h; how it was run: as §3
T47D = experiment: Anticancer activity against human T47D cells after 48 hrs by sulforhodamine B assay; type: functional; how it was run: as §4
MDA-MB-468 = experiment: Anticancer activity against human MDA-MB-468 cells after 48 hrs by sulforhodamine B assay; type: functional; conditions: MDA-MB-468, 48 h; how it was run: as §3
[12] = as §1; type: functional, cell-based; conditions: OCI-AML-3, 48 h; how it was run: as §2

## COC(=O)c1ccc(Cn2c(C)c(C=C3C(=O)NC(=O)NC3=O)c3ccccc32)cc1
OCI-AML-3
  Activity: inactive

## COC(=O)c1ccc(Cn2c(C)c(C=C3C(=O)NC(=S)NC3=O)c3ccccc32)cc1
CCRF-CEM
  GI50: 340 nM
HL-60(TB)
  GI50: 220 nM
K562
  GI50: 270 nM
[1]
  GI50: 350 nM
[2]
  GI50: 310 nM
SR
  GI50: 320 nM
A549
  GI50: 1360 nM
HOP-62
  GI50: 390 nM
[3]
  GI50: 250 nM
NCI-H226
  GI50: 410 nM
NCI-H322M
  GI50: 530 nM
NCI-H460
  GI50: 330 nM
NCI-H522
  GI50: 250 nM
[4]
  GI50: 200 nM
[5]
  GI50: 400 nM
HCT-116
  GI50: 260 nM
HCT-15
  GI50: 330 nM
HT-29
  GI50: 310 nM
KM12
  GI50: 310 nM
SW-620
  GI50: 400 nM
SF-268
  GI50: 420 nM
[6]
  GI50: 350 nM
[7]
  GI50: 220 nM
SNB-19
  GI50: 1050 nM
SNB-75
  GI50: 460 nM
U-251
  GI50: 320 nM
[8]
  GI50: 320 nM
Malme-3M
  GI50: 1480 nM
M14
  GI50: 330 nM
MDA-MB-435
  GI50: 220 nM
SK-MEL-2
  GI50: 1120 nM
SK-MEL-28
  GI50: 1050 nM
SK-MEL-5
  GI50: 1130 nM
UACC-257
  GI50: 800 nM
IGROV-1
  GI50: 510 nM
OVCAR-3
  GI50: 300 nM
OVCAR-4
  GI50: 460 nM
OVCAR-5
  GI50: 420 nM
OVCAR-8
  GI50: 320 nM
[9]
  GI50: 350 nM
SK-OV-3
  GI50: 450 nM
786-0
  GI50: 320 nM
A498
  GI50: 190 nM
ACHN
  GI50: 510 nM
CAKI-1
  GI50: 500 nM
[10]
  GI50: 300 nM
SN12C
  GI50: 410 nM
TK-10
  GI50: 310 nM
UO-31
  GI50: 410 nM
DU-145
  GI50: 340 nM
MCF7
  GI50: 400 nM
MDA-MB-231
  GI50: 380 nM
[11]
  GI50: 220 nM
BT-549
  GI50: 310 nM
T47D
  GI50: 1860 nM
MDA-MB-468
  GI50: 340 nM
[12]
  AC50: 1750 nM
OCI-AML-3
  Activity: Dose-dependent effect
